Results pooled from the literature.
Protocols differ between the studies behind these lines.
Target: 5'-AMP-activated protein kinase catalytic subunit alpha-1 (PRKAA1, Homo sapiens, UniProt Q13131)
Technique: competition with immobilised ligand

SMILES	observed	concentration	remaining binding [%]
C[C@@H](c1ccc(-n2cnc3c(N)ncnc32)cc1)N1CCc2nn(C)c(Cc3ccccc3)c2C1=O	binding	0.1 µM	95
O=C(NCCCN1CCOCC1)c1ccc(Nc2ncc(Cl)c(-c3ccc(Cl)s3)n2)cc1	binding	1 µM	15
c1cncc(-c2cccc(Nc3nccc(NC4CCCCC4)n3)c2)c1	binding	10 µM	15
FC(F)(F)Oc1cccc(-c2cnc3ccc(-c4ccncc4)nn23)c1	cell-free assay	5 µM	96
NS(=O)(=O)c1cc(NC(=O)C2(c3ccccc3Cl)CC2)ccc1Oc1cccc(Cl)c1	cell-free assay	1 µM	80
F[C@@H]1CCN(c2nccc(-c3cnn4ncccc34)n2)C1	binding	1 µM	85
Cc1cnc(Nc2ccc(C(=O)N3CCC(N4CCCC4)CC3)cc2)nc1-c1cc2ccccc2s1	binding	1 µM	7.9
C[C@@H]1CCN(c2nccc(-c3cnn4ncccc34)n2)C1	binding	1 µM	99
COc1cnc(Nc2cccc(S(N)(=O)=O)c2)nc1N1CCN(c2ccccc2)CC1	binding	1 µM	100
Cc1c(NC(=O)c2cc(C(N)=O)nc3cc(F)ccc23)c(C(F)(F)F)nn1Cc1ccc(C(C)(C)C)cc1	cell-free assay	1 µM	100
O=C(c1ccc(Nc2ncc(Cl)c(-c3ccc(Cl)s3)n2)cc1)N1CCC(N2CCCC2)CC1	binding	1 µM	8.1
CN(C)c1nccc(-c2cnn3ncccc23)n1	binding	1 µM	100
CNC(=O)[C@@H]1CC[C@@H](n2c(-c3ccc4cnccc4c3)nc3ccc(C(=O)NCc4cccc(C(N)=O)c4)cc32)C1	binding	1 µM	84
CC(=O)N1CCC(c2ccc(C(=O)NC3=NCCN3)cc2C(F)(F)F)CC1	cell-free assay	1 µM	100
CN(C)c1nccc(-c2cnc3ncccn23)n1	binding	1 µM	100
C[C@H](NC(=O)c1cnc2n1[C@](C)(Cc1ccc(C#N)cc1)C(=O)N2c1cc(Cl)c(F)c(Cl)c1)C(=O)NC1(c2ccccn2)CC1	cell-free assay	1 µM	100
CN(CCCC(F)(F)F)c1nccc(-c2cnn3ncccc23)n1	binding	1 µM	100
O=S(=O)(NC1CCC(c2cc(F)ccc2F)(S(=O)(=O)c2ccc(Cl)cc2)CC1)C(F)(F)F (stereo not drawn)	cell-free assay	1 µM	100
N[C@@H]1CCN(c2nccc(-c3cnn4ncccc34)n2)C1	binding	1 µM	95
O=C(NC[C@@H]1[C@H]2CN(C(=O)OCc3cc(C(F)(F)F)cc(C(F)(F)F)c3)C[C@@H]12)c1ccc2[nH]nnc2c1	cell-free assay	1 µM	100
O=C(Nc1c[nH]nc1C(=O)NC1CCNCC1)c1cc(F)cc(F)c1	binding	1 µM	100
